The test system of assay [1] is Staphylococcus aureus. As to the kind of experiment: Antimicrobial activity against Staphylococcus aureus ATCC 6538 assessed as inhibition of microbial growth incubated for 16 to 48 hrs. The format is functional. The method, boiled down: (§1)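 MIC determined in triplicate against bacterial and yeast strains. Bacterial MICs were read after 16–48 h of incubation and the Saccharomyces cerevisiae MIC after 24 h. Procedure otherwise follows an earlier report.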

The test system of assay [2] is Micrococcus luteus. As to the kind of experiment: Antimicrobial activity against Micrococcus luteus NRRL B-287 assessed as inhibition of microbial growth incubated for 16 to 48 hrs. The assay is classed as functional. The method, boiled down: as §1
Assay [3] concerns Saccharomyces cerevisiae. Description: Antimicrobial activity against Saccharomyces cerevisiae ATCC 204508 assessed as inhibition of microbial growth incubated for 24 hrs. The assay is classed as functional. As to conditions: ATCC 204508, 24 h. The method, boiled down: as §1
For assay [4], the system named is Mycolicibacterium smegmatis. Description: Antimicrobial activity against Mycobacterium smegmatis ATCC 14468 assessed as inhibition of microbial growth incubated for 16 to 48 hrs. The format is functional. The method, boiled down:
as §1

In assay [5] the test system is Salmonella enterica. Description: Antimicrobial activity against Salmonella enterica ATCC 10708 assessed as inhibition of microbial growth up to 60 uM incubated for 16 to 48 hrs. The assay is classed as functional, organism-based. In outline: as §1
Assay [6] deals with Escherichia coli. Description: Antimicrobial activity against Escherichia coli NRRL B-3708 assessed as inhibition of microbial growth up to 60 uM incubated for 16 to 48 hrs. The assay is classed as functional, organism-based. The method, boiled down:
as §1

Assay [7] deals with PC-3. Description: Cytotoxic activity against human PC3 cells assessed as cell viability at 10 uM incubated for 72 hrs. The format is functional. The conditions noted are these: PC-3, 72 h, read-out: Activity. In outline: (§2)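 Single-dose viability screen at 10 μM, run in triplicate, on human cancer cell lines.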
Assay [8] concerns A549. Description: Cytotoxic activity against human A549 cells assessed as cell viability at 10 uM incubated for 72 hrs. The format is functional. The conditions noted are these: A549, 72 h, read-out: Activity. The method, boiled down: as §2
A short description of assay [9]: Cytotoxic activity against human U118MG cells assessed as cell viability at 10 uM incubated for 72 hrs. The assay is classed as functional. The conditions noted are these: U-118-MG, read-out: Activity. In outline:
as §2

For assay [10], the system named is PC-3. Description: Cytotoxic activity against human PC3 cells assessed as reduction in cell viability incubated for 72 hrs. The assay is classed as functional, cell-based. The conditions noted are these: PC-3, 72 h. In outline:
(§3)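 IC50 determined from viability over 0.03 to 100 000 nM, run in triplicate, on human cancer cell lines.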

Assay [11] has as its system A549. Description: Cytotoxic activity against human A549 cells assessed as reduction in cell viability incubated for 72 hrs. The format is functional, cell-based. As to conditions: A549, 72 h. In outline:
as §3

Assay [12] can be described thus: Cytotoxic activity against human U118MG cells assessed as reduction in cell viability incubated for 72 hrs. As to conditions: U-118-MG. The format is functional, cell-based. In outline:
as §3

In assay [13] the test system is Staphylococcus aureus. Description: Antimicrobial activity against Staphylococcus aureus ATCC 6538 assessed as inhibition of microbial growth up to 60 uM incubated for 16 to 48 hrs. The assay is classed as functional, organism-based. The method, boiled down: as §1
Assay [14] has as its system Micrococcus luteus. Description: Antimicrobial activity against Micrococcus luteus NRRL B-287 assessed as inhibition of microbial growth up to 60 uM incubated for 16 to 48 hrs. The assay is classed as functional, organism-based. The method, boiled down:
as §1

The subject of assay [15] is Saccharomyces cerevisiae. As to the kind of experiment: Antimicrobial activity against Saccharomyces cerevisiae ATCC 204508 assessed as inhibition of microbial growth up to 60 uM incubated for 24 hrs. The assay is classed as functional, organism-based. The method, boiled down:
as §1

In assay [16] the test system is Mycolicibacterium smegmatis. As to the kind of experiment: Antimicrobial activity against Mycobacterium smegmatis ATCC 14468 assessed as inhibition of microbial growth up to 120 uM incubated for 16 to 48 hrs. The format is functional, organism-based. The method, boiled down:
as §1

What is called MIC is the smallest concentration in the dilution series that meets the test's criterion for growth inhibition. Broadly, the IC50 is the concentration at which inhibition is half-maximal.

Calls of active or inactive are those of the source.

On to `CN[C@H]1CO[C@@H](OC[C@H]2O[C@@H](n3c4c(Cl)cccc4c4c5c(c6c7ccccc7[nH]c6c43)C(=O)NC5=O)[C@H](O)[C@@H](O)[C@@H]2OC)C[C@@H]1O`, for which the MIC in [1] was 7.5 µM; in assay [2], 7.5 µM; in [3], greater than 60 µM; in [4], 120 µM. The “growth inhibition (GI)” value in assay [5] and in assay [6] was “inactive” each time. For the same molecule, the viability at 10 µM in assay [7] worked out at 39%; in [8] it was 19.9%; in assay [9] it was 31.3%. Further, the values for the half-maximal inhibitory concentration (IC50) in assay [10], in assay [11] and in [12] were 45.8 nM, 69.6 nM and 47.3 nM, respectively.
As to `CN[C@H]1CO[C@@H](OC[C@H]2O[C@@H](n3c4ccccc4c4c5c(c6c7ccccc7[nH]c6c43)C(=O)N(C)C5=O)[C@H](O)[C@@H](O)[C@@H]2OC)C[C@@H]1O`, the minimum inhibitory concentration (MIC) in [1] is 7.5 µM; in assay [2], 7.5 µM; in assay [3], greater than 60 µM; in assay [4], 120 µM. Besides, the “growth inhibition (GI)” value in assay [5] and in assay [6] was “inactive” throughout. Further, the viability at 10 µM in assay [7] came out at 36.4%; in [8] it was 16.6%; in assay [9], 29.4%.
`CO[C@H]1[C@H](O)[C@@H](O)[C@H](n2c3ccccc3c3c4c(c5c6ccccc6[nH]c5c32)C(=O)N(C)C4=O)O[C@@H]1CO`: the MIC in assay [1] was 7.5 µM; in [2], 15 µM; in assay [3], greater than 60 µM; in assay [4], greater than 120 µM. Moreover, the “growth inhibition (GI)” value in assay [5] and in assay [6] was “inactive” each time. Further, the viability at 10 µM came to 98.3% in [7], 96.6% in assay [8] and 61% in [9].
Take `CN1C(=O)c2c(c3c4cccc(Cl)c4[nH]c3c3[nH]c4ccccc4c23)C1=O`: the “growth inhibition (GI)” value in [5], in [13], in [6], in assay [14], in assay [15] and in [16] was “inactive” each time. Besides, the values for the viability at 10 µM in [7], in assay [8] and in assay [9] were 155%, 164% and 186%, respectively.
Turning to `O=C1NC(=O)c2c1c1c3ccccc3[nH]c1c1c2c2ccccc2n1[C@@H]1O[C@H](CO)[C@@H](O)[C@H](O)[C@H]1O`, the “growth inhibition (GI)” value in [5], in assay [13], in assay [6], in [14], in [15] and in assay [16] was “inactive” each time. The figures for the viability at 10 µM in assay [7], in [8] and in assay [9] were 47.7%, 32.6% and 53.6%, respectively.
Consider `CO[C@H]1[C@H](O)[C@@H](O)[C@H](n2c3c(Cl)cccc3c3c4c(c5c6ccccc6[nH]c5c32)C(=O)N(C)C4=O)O[C@@H]1CO`, for which the “growth inhibition (GI)” value in [5], in assay [13], in [6], in assay [14], in [15] and in assay [16] was “inactive” in each case. Also, the viability at 10 µM in assay [7] came out at 69%; in assay [8] it was 47.4%; in [9], 40.5%.
Take `CN[C@H]1CO[C@@H](OC[C@H]2O[C@@H](n3c4c(Cl)cccc4c4c5c(c6c7ccccc7[nH]c6c43)C(=O)N(C)C5=O)[C@H](O)[C@@H](O)[C@@H]2OC)C[C@@H]1O`: the MIC in [1] came to 1 µM; in [2], 7.5 µM; in [3], 7.5 µM; in assay [4], 60 µM. Further, the “growth inhibition (GI)” value in assay [5] and in assay [6] was “inactive” throughout. Moreover, the viability at 10 µM stood at 27% in [7], 10.5% in assay [8] and 20.8% in [9]. The IC50 was found to be 106 nM in assay [10], 76.4 nM in assay [11] and 56.8 nM in assay [12].

Source of the values: ChEMBL document CHEMBL3588807, “Cytotoxic Indolocarbazoles from Actinomadura melliaura ATCC 39691” (J Nat Prod, 2015).
